{"source": "paper PMC10556424", "about": "(RSC Advances, 2023)", "key": {"[1]": {"tested_on": "HBV DNA in HBV-expressed HepG2.2.15 cells", "assay": "In vitro anti-HBV activity in HepG2.2.15 cell line", "type": "cell-based", "details": "Hepatitis B virus, HepG2.2.15, 144 h, read-out: % HBV DNA remaining", "summary_of_the_method": "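HepG2.2.15 cells were seeded at 5 × 10^5 per well in high-glucose DMEM with 10% heat-inactivated FBS, 300 mg L−1 G418, 1% non-essential amino acids and antibiotic–antimycotic, then held overnight at 37 °C, 5% CO2. Compound or 0.5% DMSO was given for 3 days, then renewed for 3 more days. Intracellular HBV DNA was measured by qPCR as % remaining versus vehicle; EC50 came from a 4-parameter nonlinear fit.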"}, "[2]": {"assay": "In vitro microsomal stability", "type": "in vitro ADME", "details": "human liver microsomes, 1 μM, Table 3", "summary_of_the_method": "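Compound (1 μM) with pooled human liver microsomes (0.4 mg mL−1) in 100 mM potassium phosphate, pH 7.4, with 3.3 mM MgCl2 and 1.3 mM β-NADPH. Organic solvent was ≤1%, at 37 °C. Time-point samples were quenched with ice-cold acetonitrile containing internal standard, centrifuged, and the supernatants analysed by LC-MS/MS. Results are intrinsic clearance.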"}, "CYP2A6": {"target": "T1, CYP2A6 (Homo sapiens, UniProt P11509)", "T1 sequence (P11509 1-494)": "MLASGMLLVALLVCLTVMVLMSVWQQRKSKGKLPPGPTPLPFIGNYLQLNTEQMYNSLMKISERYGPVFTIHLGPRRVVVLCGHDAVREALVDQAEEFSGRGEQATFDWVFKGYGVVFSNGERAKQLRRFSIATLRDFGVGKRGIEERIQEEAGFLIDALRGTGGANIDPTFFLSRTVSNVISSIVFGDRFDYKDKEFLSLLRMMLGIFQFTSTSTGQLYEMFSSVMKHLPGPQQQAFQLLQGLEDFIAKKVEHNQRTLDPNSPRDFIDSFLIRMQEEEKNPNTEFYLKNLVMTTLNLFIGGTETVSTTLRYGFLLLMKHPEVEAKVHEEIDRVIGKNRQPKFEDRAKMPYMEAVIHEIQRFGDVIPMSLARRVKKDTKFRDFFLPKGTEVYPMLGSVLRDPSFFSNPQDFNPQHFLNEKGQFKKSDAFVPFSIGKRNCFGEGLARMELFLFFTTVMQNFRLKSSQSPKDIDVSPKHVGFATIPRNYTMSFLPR", "assay": "CYP450 inhibition in human liver microsomes", "type": "in vitro ADME", "details": "pooled human liver microsomes, pH 7.4, probe coumarin (1.5 μM)", "summary_of_the_method": "(§1)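 Test compound at 10 μM with pooled human liver microsomes (0.2 mg mL−1) and a cocktail of 10 CYP probe substrates. Buffer was 100 mM potassium phosphate, pH 7.4, with 3.3 mM MgCl2, at 37 °C. β-NADPH (1.3 mM) started the reaction. After 10 min, ice-cold 3% formic acid in 5% acetonitrile stopped it. Centrifuged samples went to LC-MS/MS; each metabolite's formation is given as % inhibition versus control.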"}, "CYP2C8": {"target": "T2, CYP2C8 (Homo sapiens, UniProt P10632)", "T2 sequence (P10632 1-490)": "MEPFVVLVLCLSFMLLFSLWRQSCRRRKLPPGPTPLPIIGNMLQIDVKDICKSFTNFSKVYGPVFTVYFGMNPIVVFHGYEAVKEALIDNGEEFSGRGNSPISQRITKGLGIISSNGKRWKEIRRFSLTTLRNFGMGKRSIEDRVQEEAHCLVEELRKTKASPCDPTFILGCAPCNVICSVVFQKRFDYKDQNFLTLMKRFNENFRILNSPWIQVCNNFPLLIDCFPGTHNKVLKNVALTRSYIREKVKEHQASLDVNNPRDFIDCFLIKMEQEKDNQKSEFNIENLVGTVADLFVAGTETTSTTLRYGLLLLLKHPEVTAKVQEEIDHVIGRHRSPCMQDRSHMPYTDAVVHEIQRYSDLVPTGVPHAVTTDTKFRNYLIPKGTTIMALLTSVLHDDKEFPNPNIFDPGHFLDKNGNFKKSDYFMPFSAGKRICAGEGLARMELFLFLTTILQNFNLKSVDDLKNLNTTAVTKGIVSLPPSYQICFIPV", "assay": "CYP450 inhibition in human liver microsomes", "type": "in vitro ADME", "details": "pooled human liver microsomes, pH 7.4, probe amodiaquine (1 μM)", "summary_of_the_method": "as §1"}, "CYP2D6": {"target": "CYP2D6 (Homo sapiens, UniProt P10635)", "sequence (P10635 whole entry)": "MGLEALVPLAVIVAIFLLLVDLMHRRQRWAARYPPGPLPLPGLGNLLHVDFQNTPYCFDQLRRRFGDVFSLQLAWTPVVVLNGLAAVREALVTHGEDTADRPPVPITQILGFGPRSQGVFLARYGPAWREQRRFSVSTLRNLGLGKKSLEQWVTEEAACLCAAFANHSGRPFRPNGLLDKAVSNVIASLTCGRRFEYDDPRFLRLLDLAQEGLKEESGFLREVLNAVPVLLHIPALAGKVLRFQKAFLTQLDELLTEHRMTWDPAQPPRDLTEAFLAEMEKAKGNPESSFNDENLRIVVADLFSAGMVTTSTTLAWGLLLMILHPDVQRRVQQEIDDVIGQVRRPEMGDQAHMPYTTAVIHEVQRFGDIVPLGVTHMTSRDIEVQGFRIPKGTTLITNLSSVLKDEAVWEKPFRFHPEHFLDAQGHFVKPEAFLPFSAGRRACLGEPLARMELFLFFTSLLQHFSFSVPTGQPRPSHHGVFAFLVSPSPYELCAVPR", "assay": "CYP450 inhibition in human liver microsomes", "type": "in vitro ADME", "details": "pooled human liver microsomes, pH 7.4, probe dextromethorphan (2.5 μM)", "summary_of_the_method": "as §1"}}}
{"smiles": "O=C(Nc1cc(F)c(F)c(F)c1)[C@H]1CCN(C(=O)c2cc3cnccc3[nH]2)C1", "note": "[CU04, (S)-1-(1H-Pyrrolo[3,2-c]pyridine-2-carbonyl)-N-(3,4,5-trifluorophenyl)pyrrolidine-3-carboxamide]", "values": [{"measurement": "activity at 1 µM", "setting": "[1]", "result": 67, "unit": "%"}, {"measurement": "CLint", "setting": "[2]", "result": 1.1, "unit": "μL per min per mg protein"}, {"measurement": "inhibition at 10 min, 10 µM", "setting": "CYP2A6", "result": 57, "unit": "%"}, {"measurement": "inhibition at 10 min, 10 µM", "setting": "CYP2C8", "result": 55, "unit": "%"}, {"measurement": "inhibition at 10 min, 10 µM", "setting": "CYP2D6", "result": 82, "unit": "%"}]}
